Results: ChEMBL document CHEMBL2146441, “2,6-Disubstituted imidazo[2,1-b][1,3,4]thiadiazoles: search for anticancer agents” (2012)

Key:
Type in all cases: functional
NCI-H226 = experiment: Cytotoxicity against human NCI-H226 cells assessed as cell growth at 10^-5 M after 48 hrs by SRB assay; conditions: NCI-H226, 48 h, read-out: Activity
KM12 [1] = experiment: Cytotoxicity against human KM12 cells assessed as cell growth at 10^-5 M after 48 hrs by SRB assay; conditions: KM12, 48 h, read-out: Activity
OVCAR-3 = experiment: Cytotoxicity against human OVCAR3 cells assessed as cell growth at 10^-5 M after 48 hrs by SRB assay; conditions: OVCAR-3, 48 h, read-out: Activity
A498 = experiment: Cytotoxicity against human A498 cells assessed as cell growth at 10^-5 M after 48 hrs by SRB assay; conditions: A498, 48 h, read-out: Activity
How it was run: (§1)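 NCI-60 screen: lines kept in RPMI 1640 with 5% FBS, seeded at 5000–40,000 cells/well by doubling time, preincubated 24 h at 37 °C in 5% CO2. Time-zero plates TCA-fixed at drug addition. DMSO stocks diluted in medium, 48 h exposure. Fixation in cold TCA (final 10% adherent, 16% suspension), 0.4% SRB stain, solubilised in 10 mM Tris base, A515. Percent growth computed against control and time-zero.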

TK-10 [2] = experiment: Growth inhibition of human TK10 cells after 48 hrs by SRB assay; conditions: TK-10, 48 h; for CC50: read-out: LC50 (the source's name)
How it was run: (§2)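 Adherent NCI-60 lines grown in RPMI 1640 with 5% FBS, seeded at 5000–40,000 cells/well, and preincubated 24 h at 37 °C, 5% CO2. Compound, stocked in DMSO, given either once at 10^-5 M or at five 10-fold dilutions for 48 h. Cells fixed with cold TCA (final 10%), stained with 0.4% SRB, and read at 515 nm. GI50 taken as 50% reduction in net protein increase versus time-zero and control plates.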

MDA-MB-468 = experiment: Growth inhibition of human MDA-MB-468 cells after 48 hrs by SRB assay; conditions: MDA-MB-468, 48 h; how it was run: as §2
[3] = Cytotoxicity against human Hs 578T cells assessed as cell growth at 10^-5 M after 48 hrs by SRB assay; conditions: read-out: Activity
How it was run: (§3)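 NCI-60 five-dose screen. Cells were grown in RPMI 1640 with 5% FBS and seeded at 5000–40,000 cells/well according to doubling time. They were pre-incubated 24 h at 37 °C in 5% CO₂, and time-zero (Tz) plates were TCA-fixed at drug addition. Five 10-fold dilutions of DMSO stock were applied for 48 h. Read-out was SRB staining, 515 nm absorbance, with percent growth calculated versus Tz and untreated control.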

CCRF-CEM = experiment: Cytotoxicity against human CCRF-CEM cells assessed as cell growth at 10^-4 M after 48 hrs by SRB assay; conditions: read-out: Activity; how it was run: as §1
[4] = Growth inhibition of human […] cells after 48 hrs by SRB assay
KM12 [5] = experiment: Cytotoxicity against human KM12 cells assessed as cell growth at 10^-7 M after 48 hrs by SRB assay; conditions: KM12, 48 h, read-out: Activity
SW-620 = experiment: Cytotoxicity against human SW620 cells assessed as cell growth at 10^-7 M after 48 hrs by SRB assay; conditions: SW-620, 48 h, read-out: Activity
SK-MEL-2 = experiment: Cytotoxicity against human SK-MEL-2 cells assessed as cell growth at 10^-7 M after 48 hrs by SRB assay; conditions: SK-MEL-2, 48 h, read-out: Activity
HCT-15 = experiment: Cytotoxicity against human HCT15 cells assessed as cell growth at 10^-4 M after 48 hrs by SRB assay; conditions: HCT-15, 48 h, read-out: Activity; how it was run: as §3
SNB-19 = experiment: Cytotoxicity against human SNB19 cells assessed as cell growth at 10^-4 M after 48 hrs by SRB assay; conditions: SNB-19, 48 h, read-out: Activity
OVCAR-8 = experiment: Cytotoxicity against human OVCAR8 cells assessed as cell growth at 10^-4 M after 48 hrs by SRB assay; conditions: OVCAR-8, 48 h, read-out: Activity
ACHN [6] = experiment: Cytotoxicity against human ACHN cells assessed as cell growth at 10^-4 M after 48 hrs by SRB assay; conditions: read-out: Activity; how it was run: as §1
CAKI-1 = experiment: Cytotoxicity against human Caki1 cells assessed as cell growth at 10^-4 M after 48 hrs by SRB assay; conditions: CAKI-1, 48 h, read-out: Activity; how it was run: as §1
UO-31 = experiment: Cytotoxicity against human UO31 cells assessed as cell growth at 10^-4 M after 48 hrs by SRB assay; conditions: UO-31, 48 h, read-out: Activity
ACHN [7] = experiment: Cytotoxicity against human ACHN cells assessed as cell growth at 10^-7 M after 48 hrs by SRB assay; conditions: read-out: Activity; how it was run: as §1
TK-10 [8] = experiment: Cytotoxicity against human TK10 cells assessed as cell growth at 10^-7 M after 48 hrs by SRB assay; conditions: TK-10, 48 h, read-out: Activity
DU-145 = experiment: Cytotoxicity against human DU145 cells assessed as cell growth at 10^-7 M after 48 hrs by SRB assay; conditions: DU-145, 48 h, read-out: Activity; how it was run: as §1
SR [9] = experiment: Cytotoxicity against human SR cells assessed as cell growth at 10^-8 M after 48 hrs by SRB assay; conditions: read-out: Activity
A549 = experiment: Cytotoxicity against human A549 cells assessed as cell growth at 10^-8 M after 48 hrs by SRB assay; conditions: A549, 48 h, read-out: Activity; how it was run: as §1
HOP-92 = experiment: Cytotoxicity against human HOP92 cells assessed as cell growth at 10^-8 M after 48 hrs by SRB assay; conditions: HOP-92, 48 h, read-out: Activity; how it was run: as §3
SF-268 = experiment: Cytotoxicity against human SF268 cells assessed as cell growth at 10^-8 M after 48 hrs by SRB assay; conditions: SF-268, 48 h, read-out: Activity
SK-OV-3 = experiment: Cytotoxicity against human SKOV3 cells assessed as cell growth at 10^-8 M after 48 hrs by SRB assay; conditions: SK-OV-3, 48 h, read-out: Activity
SR [10] = experiment: Cytotoxicity against human SR cells assessed as cell growth at 10^-6 M after 48 hrs by SRB assay; conditions: read-out: Activity
HOP-62 = experiment: Cytotoxicity against human HOP62 cells assessed as cell growth at 10^-6 M after 48 hrs by SRB assay; conditions: HOP-62, 48 h, read-out: Activity; how it was run: as §3
LOX IMVI = experiment: Cytotoxicity against human LOXIMVI cells assessed as cell growth at 10^-6 M after 48 hrs by SRB assay; conditions: read-out: Activity
TK-10 [11] = experiment: Cytotoxicity against human TK10 cells assessed as cell growth at 10^-6 M after 48 hrs by SRB assay; conditions: TK-10, 48 h, read-out: Activity
T47D = experiment: Cytotoxicity against human T47D cells assessed as cell growth at 10^-6 M after 48 hrs by SRB assay; conditions: read-out: Activity
MOLT-4 = experiment: Cytotoxicity against human MOLT4 cells assessed as cell growth at 10^-5 M after 48 hrs by SRB assay; conditions: MOLT-4, 48 h, read-out: Activity

| Structure (SMILES) | growth at 10 µM (NCI-H226) [%] | growth at 10 µM (KM12 [1]) [%] | growth at 10 µM (OVCAR-3) [%] | growth at 10 µM (A498) [%] | GI50 (TK-10 [2]) [µM] | TGI (TK-10 [2]) [µM] | CC50 (TK-10 [2]) [µM] | GI50 (MDA-MB-468) [nM] | LC50 (MDA-MB-468) [µM] | TGI (MDA-MB-468) [µM] | growth at 10 µM [3] [%] | growth at 100 µM (CCRF-CEM) [%] | GI50 [4] [nM] | growth at 0.1 µM (KM12 [5]) [%] | growth at 0.1 µM (SW-620) [%] | growth at 0.1 µM (SK-MEL-2) [%] | growth at 100 µM (HCT-15) [%] | growth at 100 µM (SNB-19) [%] | growth at 100 µM (OVCAR-8) [%] | growth at 100 µM (ACHN [6]) [%] | also measured |
| --- | --- | --- | --- | --- | --- | --- | --- | --- | --- | --- | --- | --- | --- | --- | --- | --- | --- | --- | --- | --- | --- |
| COc1ccc(-c2nn3cc(-c4ccc(O)cc4O)nc3s2)cc1 | -11 | 21 | -7 | -50 | 3.46 | 17.4 | > 100 | 1500 | > 100 | 17.6 | -2 | 8 | 1920 | 96 | 96 | 96 | 4 | 1 | -8 | 6 | growth at 100 µM (CAKI-1): -9%; growth at 100 µM (UO-31): -10%; growth at 0.1 µM (ACHN [7]): 101%; growth at 0.1 µM (TK-10 [8]): 105%; growth at 0.1 µM (DU-145): 96%; growth at 0.01 µM (SR [9]): 89%; growth at 0.01 µM (A549): 96%; growth at 0.01 µM (HOP-92): 73%; growth at 0.01 µM (SF-268): 97%; growth at 0.01 µM (SK-OV-3): 102%; growth at 1 µM (SR [10]): 72%; growth at 1 µM (HOP-62): 81%; growth at 1 µM (LOX IMVI): 82%; growth at 1 µM (TK-10 [11]): 101%; growth at 1 µM (T47D): 71%; growth at 10 µM (MOLT-4): 20% |
| COc1ccc(-c2nn3cc(-c4cccc(N)c4)nc3s2)cc1 | 16 | 37 | 19 | -17 | 7.56 | 37.4 | > 100 | 1830 | > 100 | 9.32 | 6 | 6 | 2330 | 100 | 95 | 93 | 1 | 7 | -54 | -53 | growth at 100 µM (CAKI-1): -39%; growth at 100 µM (UO-31): -63%; growth at 0.1 µM (ACHN [7]): 105%; growth at 0.1 µM (TK-10 [8]): 135%; growth at 0.1 µM (DU-145): 103%; growth at 0.01 µM (SR [9]): 103%; growth at 0.01 µM (A549): 106%; growth at 0.01 µM (HOP-92): 71%; growth at 0.01 µM (SF-268): 100%; growth at 0.01 µM (SK-OV-3): 97%; growth at 1 µM (SR [10]): 81%; growth at 1 µM (HOP-62): 84%; growth at 1 µM (LOX IMVI): 77%; growth at 1 µM (TK-10 [11]): 118%; growth at 1 µM (T47D): 57%; growth at 10 µM (MOLT-4): 21% |
